# ChEMBL document CHEMBL1132707, “1-(N-alkylamino)-11-(N-ethylamino)-4,8-diazaundecanes: simple synthetic polyamine analogues that differentially alter tubulin polymerization” (J Med Chem, 1999)
# Legend:
# Type in all cases: protein assay
# Tubulin (Bos taurus) [1] = target: T1, Tubulin (Bos taurus) (UniProt Q6B856+Q862L2+Q862F3); test: The compound (1 mM) + spermine (1 mM) mixture was evaluated for its effects on tubulin polymerization in the absence of MAPS as equilibrium reading (10 min reading)
# Summary of the method: (§1)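 MAP-free purified tubulin, thawed immediately before use. Buffer A (0.1 M MES pH 6.7, 1.0 mM MgCl2, 0.5 mM EGTA), no GTP or organic solvent, with 1 mM analogue (or analogue plus 1 mM spermine), warmed to 37 °C. Started by 10-fold dilution of 10 mg/mL tubulin. OD340 followed from 30 s, equilibrium read at 10 min. At least three determinations, variation ≤10%.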
# Tubulin (Bos taurus) [2] = target: T1, Tubulin (Bos taurus); test: The compound (1 mM) + spermine (1 mM) mixture was evaluated for its effect on tubulin polymerization in the absence of MAPS as rate =change in OD340/min; summary of the method: as §1
# Tubulin (Bos taurus) [3] = target: T1, Tubulin (Bos taurus); test: The compound was evaluated for its effect on tubulin polymerization in the presence of MAPS as equilibrium reading (20 min reading)
# Summary of the method: (§2)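 MAP-rich tubulin, thawed just before the reaction. Buffer A (0.1 M MES pH 6.7, 1.0 mM MgCl2, 0.5 mM EGTA) containing 1 mM analogue (or analogue plus 1 mM spermine), equilibrated at 37 °C. Started by 7.5-fold dilution of 7.5 mg/mL tubulin. OD340 followed from 30 s, equilibrium read at 20 min. At least three determinations, variation ≤10%.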
# Tubulin (Bos taurus) [4] = target: T1, Tubulin (Bos taurus); test: The compound was evaluated for its effect on tubulin polymerization in the presence of MAPS as rate =change in OD340/min; summary of the method: as §2
# Tubulin (Bos taurus) [5] = target: T1, Tubulin (Bos taurus); test: The compound was evaluated for its effect on tubulin polymerization in the absence of MAPS as equilibrium reading (10 min reading); summary of the method: as §1
# Tubulin (Bos taurus) [6] = target: T1, Tubulin (Bos taurus); test: The compound was evaluated for its effect on tubulin polymerization in the absence of MAPS as rate =change in OD340/min; summary of the method: as §1
# Tubulin (Bos taurus) [7] = target: T1, Tubulin (Bos taurus); test: The compound (1 mM) + spermine (1 mM) mixture was evaluated for its effects on tubulin polymerization in the presence of MAPS as rate =change in OD340/min; summary of the method: as §2
# Tubulin (Bos taurus) [8] = target: T1, Tubulin (Bos taurus); test: The compound (1 mM) + spermine (1 mM) mixture was evaluated for its effects on tubulin polymerization in the presence of MAPS as equilibrium reading (20 min reading); summary of the method: as §2
Equilibrium OD340 (Tubulin (Bos taurus) [1]),Equilibrium OD340 (Tubulin (Bos taurus) [3]),Rate (delta OD340 min-1) (Tubulin (Bos taurus) [4]),Equilibrium OD340 (Tubulin (Bos taurus) [5]),Rate (delta OD340 min-1) (Tubulin (Bos taurus) [6]),Rate (delta OD340 min-1) (Tubulin (Bos taurus) [7]),Equilibrium OD340 (Tubulin (Bos taurus) [8]),Rate (Tubulin (Bos taurus) [2]),Compound,Rate (delta OD340 min-1) (Tubulin (Bos taurus) [2])
1.08,0.098,0.036,0.563,0.096,0.031,0.514,–,CCNCCCNCCCNCCCNCC1CC1,0.131
1.09,0.247,0.021,1.79,0.69,0.069,0.392,0.205,CCNCCCNCCCNCCCNC[C@@H](C)CC,–
–,0.624,0.055,1.31,0.14,–,–,–,NCCCNCCCCNCCCN,–

Compound,Equilibrium OD340 (Tubulin (Bos taurus) [1]),Equilibrium OD340 (Tubulin (Bos taurus) [3]),Rate (delta OD340 min-1) (Tubulin (Bos taurus) [4]),Equilibrium OD340 (Tubulin (Bos taurus) [5]),Rate (delta OD340 min-1) (Tubulin (Bos taurus) [6]),Rate (delta OD340 min-1) (Tubulin (Bos taurus) [7]),Equilibrium OD340 (Tubulin (Bos taurus) [8]),Rate (Tubulin (Bos taurus) [2]),Rate (delta OD340 min-1) (Tubulin (Bos taurus) [2])
CCNCCCNCCCNCCCNCC1CCCCCC1,1.71,1.3,0.25,2.42,0.37,0.16,1.01,–,0.131
